From PubChem
Hits are enriched below; roughly 2.8% of the tested compounds scored in any of these assays.
NPY-Y1 PAM-ag – human NPY-Y1 potentiation or agonism, primary screen. NPY-Y1 expressing cells, potentiator/agonist activation. activation, % at 3.6 µM. 220,000 compounds, 0.37% hits. P25929; in the data active means activation above about 33%, passing the limit was not always enough;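 further: cells stimulated with NPY at EC10 then isoproterenol at EC100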
EP2 modulator – modulators of human EP2 prostaglandin E2 receptor; P43116; EP2-expressing cells, cAMP HTRF FRET, PGE2 co-stimulation; 260,000 compounds, 0.83% hits; induction, % at 25 µM;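 active means compounds whose cAMP rise, as percent of the full-agonist control response, exceeds 60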;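 further: rat C6 glioma line stably carrying human EP2 under a CMV promoter; the protocol text gives 20 µM as final concentration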
NPY-Y2 antag – blocks the human neuropeptide Y Y2 receptor | P49146 | NPY-Y2 expressing cells, antagonist mode | 140,000 compounds, 0.99% hits | inhibition, % at 2.7 µM | AID 793; in the data active means inhibition above about 17%
Target sequence (P49146 whole entry, looked up): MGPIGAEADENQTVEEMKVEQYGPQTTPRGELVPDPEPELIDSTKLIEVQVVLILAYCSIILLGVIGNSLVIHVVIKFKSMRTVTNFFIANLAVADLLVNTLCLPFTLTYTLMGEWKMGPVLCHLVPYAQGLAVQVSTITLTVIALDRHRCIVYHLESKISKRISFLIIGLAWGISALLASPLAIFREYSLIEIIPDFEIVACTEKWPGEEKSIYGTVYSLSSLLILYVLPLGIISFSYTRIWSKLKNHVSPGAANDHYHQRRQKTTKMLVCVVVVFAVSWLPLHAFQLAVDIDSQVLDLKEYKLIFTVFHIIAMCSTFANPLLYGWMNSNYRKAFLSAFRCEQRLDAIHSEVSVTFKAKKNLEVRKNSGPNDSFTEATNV
EP2 antag – EP2 receptor (human) inhibition. 260,000 compounds, 0.52% hits. P43116. AID 1422. inhibition, % at 25 µM. C6 glioma cells expressing human EP2, cAMP TR-FRET; cells stimulated with saturating PGE2;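 active means percent inhibition above 40 after rounding to a whole number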;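 further: rat C6 glioma host cells with rolipram phosphodiesterase inhibitor present; the protocol text gives 20 µM as final concentration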
NPY2 pot ag – potentiators or agonists of human neuropeptide Y receptor Y2 | P49146 | activation, % at 3.6 µM | cells expressing NPY-Y2, potentiator/agonist read-out | 220,000 compounds, 0.45% hits; in the data active means activation above about 27%;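 further: cells stimulated with NPY near EC25 plus isoproterenol at EC100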
NPY Y1 blocker – blocks the human neuropeptide Y Y1 receptor | P25929 | HEK293-CNG Y1 cells, membrane potential fluorescence; NPY at EC95, then isoproterenol | inhibition, % at 3.6 µM | 200,000 compounds, 1% hits | AID 1040;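 active means inhibition above the campaign mean inhibition of all tested compounds plus 3 SD, cut at about 20% in these data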
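material = HEK293 cells with Y1 receptor plus CNG channel | also added = NPY 25 nM then isoproterenol 1 µM plus Ro 20-1724 25 µM | schedule = dye 3 h, compound 60 min room temperature, stimulation 45 min | measured by = membrane potential fluorescence | benchmarks = high control isoproterenol alone, low control NPY with isoproterenol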
EP2 cAMP induct – EP2 receptor cAMP induction, counter-screens negative; shares compounds with EP2 modulator; C6 glioma EP2 cells, cAMP HTRF induction; plus low (about EC15) PGE2 agonist; calls only at 20 µM (by protocol); 1,300 compounds, 47% hits; AID 1080;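 active means cAMP induction above 50% in the main assay while under 30% in all four parallel counter assays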;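 further: rat C6 glioma cells stably expressing human EP2 receptor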
Hits are given with their value; - = inactive; . = not tested or not shown; + = active, no number; ! = a repeat was not active.

SMILES | NPY-Y1 PAM-ag | EP2 modulator | NPY-Y2 antag | EP2 antag | NPY2 pot ag | NPY Y1 blocker | EP2 cAMP induct
CCc1nn(CC(=O)N(C)CC(C)c2ccccc2)c(=O)c2cc3ccsc3n12 (configuration not stated) | . | - | . | . | . | . | .
COc1cc(C2/C(=C(/O)c3ccc(C)cc3)C(=O)C(=O)N2CCO)ccc1O (configuration not stated) | . | - | . | - | . | . | .
Cc1noc(C)c1CSc1nc2sc3c(c2c(=O)n1C)CCCC3 | - | 63 | - | - | - | - | -
COC(=O)c1c(NC(=O)Cc2cccs2)sc(C)c1C | - | - | - | - | - | - | -
O=C(COc1ccc([N+](=O)[O-])cc1)NNC(=S)NC(=O)c1ccc(Br)cc1 | - | - | . | - | - | - | .
O=C(c1ccccc1)c1ccc(OCC(O)CN2CCCCC2)cc1 (configuration not stated) | - | - | - | - | - | - | .
CCn1cc(C(=O)Nc2cc(C)cc(C)c2)c(=O)c2ccc(C)nc21 | . | - | . | - | . | . | .
CC(=O)CSc1ncnc2sc3c(c12)CCC(C)C3 (configuration not stated) | - | 61 | . | - | - | - | -
c1ccc(Cc2nnc(Sc3ccccc3)c3ccccc23)cc1 | - | 69 | - | - | - | - | -
O=C(Nc1ccc(Cl)cc1C(F)(F)F)c1ccc2c(c1)OCCO2 | . | - | . | - | . | . | .
CCc1[nH]nc2c1C(c1ccc(C)o1)C(C#N)=C(N)O2 (configuration not stated) | - | - | . | - | - | - | .
CC1=CC(C)(C)N(C(=O)c2ccccc2)c2ccccc21 | - | 72 | - | - | - | - | -
O=C(NCc1ccco1)C(c1ccco1)N(Cc1cccs1)C(=O)Cn1nnc2ccccc21 (configuration not stated) | - | - | - | - | - | - | .
COc1ccc(OC)c(/C=C/C(=O)N2CCCc3ccccc32)c1 | - | 78.6 | . | - | - | - | +
c1ccc(CN2C3=NCCN3c3ccccc32)cc1 | - | - | - | - | - | - | .
Cc1ccc(CN(CCCN2CCOCC2)Cc2cnc(C(C)C)nc2)o1 | . | - | . | - | . | . | .
COCCn1c(CN2CCOCC2)nc2c1c(=O)n(C)c(=O)n2C | . | - | . | - | . | . | .
C=CCOc1c(Br)cc(/C=N/n2c(CC)n[nH]c2=S)cc1Br | - | 75 | - | - | - | - | +
Cn1c(=O)[nH]c(=O)c2c1nc(N1CCCCCC1)n2Cc1cccc2ccccc12 | - | 66 | - | - | - | - | -
COC(=O)c1cc2ccsc2n1Cc1cccc(F)c1 | - | 67 | - | - | - | - | +
CCOc1ccc(Cc2n[nH]c(=S)n2Cc2ccccc2)cc1 | - | 66 | . | - | - | - | -
CCOc1ccccc1NC(=O)c1sc(NC(=O)c2ccc3c(c2)OCO3)c(C(=O)OC)c1C | . | - | . | - | . | . | .
CCCc1nc(SCc2cccnc2)c2c(=O)n(C)c(=O)n(C)c2n1 | - | - | - | - | - | - | .
Cc1nc2sc3c(c2c2nn(CC(=O)N4CCCC4)c(=O)n12)CCC(C)C3 (configuration not stated) | . | - | . | . | . | . | .
Cc1cc2cc(CN(Cc3nnnn3C3CCCCC3)CC3CCCO3)c(=O)[nH]c2cc1C (configuration not stated) | - | 65.5! | - | - | - | - | -
SMILES | NPY-Y1 PAM-ag | EP2 modulator | NPY-Y2 antag | EP2 antag | NPY2 pot ag | NPY Y1 blocker | EP2 cAMP induct
O=C(Cc1cccs1)N1CCC[C@@H]1Cn1nc(-c2cccs2)ccc1=O | . | - | . | . | . | . | .
Cc1cccc(C)c1N1CCN(c2ccc3nnc(C(F)(F)F)n3n2)CC1 | - | 69.6 | - | - | - | - | +
C[C@H](C(=O)c1ccccc1)[C@@H](c1ccccc1)N1CCOCC1 | . | - | . | - | . | . | +
Fc1ccc(N2CCN(Cc3c[nH]c4ccccc34)CC2)cc1 | - | - | . | - | - | . | .
CC1(C)C2C(Cl)(Cl)C2(C)c2ccccc2N1C(=O)c1ccccc1 (configuration not stated) | . | - | . | - | . | . | .
Cc1ccc2[nH]c(=O)c(CN(C3CCCC3)S(=O)(=O)c3ccccc3Cl)cc2c1 | . | - | . | - | . | . | .
CC(C)CCn1c(=O)c2ccccc2c2ccccc2c1=O | - | 83 | - | - | - | - | +
Cc1cc(C)c(S(=O)(=O)O)c(C)n1 | - | 77.4 | - | - | - | - | -
O=C(CN1CCCC1)Nc1ccc2ccccc2c1 | . | - | . | - | . | . | .
CCOc1cc2c(cc1CN1CCC(NC(C)=O)(c3ccccc3F)CC1)OCO2 | . | - | . | - | . | . | .
COc1ccc(Cc2n[nH]c(=S)n2Cc2ccccc2)cc1Cl | - | - | . | - | - | - | -
COc1ccc(C[C@H](C)NC[C@@H](O)c2ccc(O)c(NC=O)c2)cc1 | . | . | . | - | . | . | .
CC(Cc1ccc(O)c(O)c1)C(C)Cc1ccc(O)c(O)c1 (configuration not stated) | . | . | . | - | . | . | .
Cc1ccc(C)c(N(C(=O)c2nsc(Cl)c2Cl)C(C(=O)NC2CCCC2)c2ccc(O)cc2)c1 (configuration not stated) | - | - | - | - | - | - | .
c1ccc(C2Nc3ccccc3Oc3ccccc32)cc1 (configuration not stated) | - | 81 | - | - | - | - | -
COc1cc2c(cc1OC)-c1cc(Nc3ccc4c(c3)OCCO4)nc(=O)n1CC2 | - | - | - | - | - | - | -
Cc1cc(C)n(-c2nc(C)nc3c2cnn3-c2ccccc2)n1 | - | 66.9 | - | . | - | - | +
Cc1noc(C)c1CSc1nc2ccccc2c(=O)n1-c1ccccc1 | - | - | 18 | - | - | 24 | -
COc1cc2c(cc1OC)-c1cc(OCc3cccnc3)nc(=O)n1CC2 | - | - | - | - | - | - | .
Cc1ccc(Cl)cc1N1CCN(CC(O)COC(C)C)CC1 (configuration not stated) | - | - | . | - | - | . | .
CC(C)OC(=O)c1c(NC(=O)c2ccco2)sc2c1CCCCC2 | - | - | - | - | - | - | -
CCOC(=O)C1CCN(c2c(C(=O)c3ccccc3)cnc3ccc(CC)cc23)CC1 | - | 76.7 | . | - | - | - | -
COc1ccccc1N(C(=O)NCc1ccccc1)C1=NCC(C)S1 (configuration not stated) | - | 68.7 | - | - | - | - | +
COc1cc2c(cc1OC)-c1cc(N3CCCc4ccccc43)nc(=O)n1CC2 | - | 61.5 | 135.8 | - | - | 122.6 | -
N#Cc1c(C#N)c(O)c2ccccc2c1O | - | - | . | - | - | . | .
Fc1ccccc1Nc1nc2c(s1)CCc1ccccc1-2 | - | 79 | - | - | - | - | +
CSc1nc2nccc(-c3ccc(Oc4ccccc4)cc3)n2n1 | - | - | - | - | - | - | .
CN1C(=O)c2cccc3c(S(=O)(=O)NCCc4ccc(F)cc4)ccc1c23 | . | - | . | - | . | . | .
CCC(C)Sc1nc2c(c(=O)[nH]c(=O)n2C)n1Cc1ccc(Cl)cc1 (configuration not stated) | - | - | - | - | - | - | .
O=C(Cc1n[nH]c(=O)c2ccccc12)N1CCCC1c1nc2ccccc2[nH]1 (configuration not stated) | . | - | . | . | . | . | .
